From ChEMBL document CHEMBL1138253, “Cytotoxic and apoptotic activities of novel amino analogues of boswellic acids” (2007)
Activity calls are given as the source filed them. No cut-off for these calls is given here.

Tests used:
[1] = test system: MCF7; assay: Cytotoxicity against human MCF7 cells at 50 uM after 48 hrs; type: functional; settings: MCF7, 48 h
Summary of the method: (§1)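 Stock 1 × 10^-2 M in DMSO, diluted in RPMI-1640 (2 mM glutamine, pH 7.4, 10% FCS, penicillin/streptomycin). Cells grown at 37 C, 5% CO2; subconfluent cells trypsinised, >97% viable by trypan blue. Seeded at 10^5 cells/ml, grown 24 h, then exposed 48 h. TCA fixation at 4 C for 1 h, sulforhodamine B staining, Tris pH 10.4 solubilisation, OD 540 nm. Triplicate; mean of three experiments.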

[2] = test system: DU-145; assay: Cytotoxicity against human DU145 cells at 50 uM after 48 hrs; type: functional; settings: DU-145, 48 h; summary of the method: as §1
[3] = test system: SW-620; assay: Cytotoxicity against human SW620 cells at 50 uM after 48 hrs; type: functional; settings: SW-620, 48 h; summary of the method: as §1
[4] = Cytotoxicity against human 502713 cells at 50 uM after 48 hrs; type: functional; settings: Homo sapiens, 502713, 48 h; summary of the method: as §1
[5] = test system: HT-29; assay: Cytotoxicity against human HT29 cells at 50 uM after 48 hrs; type: functional; settings: HT-29, 48 h; summary of the method: as §1
[6] = test system: MCF7; assay: Cytotoxicity against human MCF7 cells at 1 uM after 48 hrs; type: functional; settings: MCF7, 48 h
Summary of the method: (§2)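 SRB growth assay. DMSO stock (1 × 10^-2 M) diluted in RPMI-1640 (2 mM glutamine, pH 7.4, 10% FCS, antibiotics). Trypsinized subconfluent cells with >97% viability (trypan blue) seeded at 10^5 cells/ml and grown 24 h, then exposed to compound 48 h at 37 °C, 5% CO2. Fixed with TCA at 4 °C for 1 h, stained with 0.4% SRB, solubilized in 0.01 M Tris pH 10.4, OD read at 540 nm. Run in triplicate; mean of three experiments.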

[7] = test system: DU-145; assay: Cytotoxicity against human DU145 cells at 1 uM after 48 hrs; type: functional; settings: DU-145, 48 h; summary of the method: as §2
[8] = test system: SW-620; assay: Cytotoxicity against human SW620 cells at 1 uM after 48 hrs; type: functional; settings: SW-620, 48 h; summary of the method: as §2
[9] = Cytotoxicity against human 502713 cells at 1 uM after 48 hrs; type: functional; settings: Homo sapiens, 502713, 48 h; summary of the method: as §2
[10] = test system: COLO 205; assay: Cytotoxicity against human Colo205 cells at 1 uM after 48 hrs; type: functional; settings: COLO 205, 48 h; summary of the method: as §2
[11] = test system: MCF7; assay: Cytotoxicity against human MCF7 cells at 10 uM after 48 hrs; type: functional; settings: MCF7, 48 h; summary of the method: as §2
[12] = test system: DU-145; assay: Cytotoxicity against human DU145 cells at 10 uM after 48 hrs; type: functional; settings: DU-145, 48 h; summary of the method: as §2
[13] = test system: SW-620; assay: Cytotoxicity against human SW620 cells at 10 uM after 48 hrs; type: functional; settings: SW-620, 48 h; summary of the method: as §2
[14] = Cytotoxicity against human 502713 cells at 10 uM after 48 hrs; type: functional; settings: Homo sapiens, 502713, 48 h; summary of the method: as §2
[15] = test system: HT-29; assay: Cytotoxicity against human HT29 cells at 10 uM after 48 hrs; type: functional; settings: HT-29, 48 h; summary of the method: as §2
[16] = test system: HL-60; assay: Induction of apoptosis in human HL60 cells assessed as nucleosomal DNA fragmentation at 1 uM after 6 hrs; type: functional, cell-based
Summary of the method: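 HL-60 cells (2 × 10^6/3 ml) exposed to 1 µM compound for 6 h, with camptothecin as positive control and DMSO vehicle in untreated controls. DNA was extracted and run on 1.8% agarose gel to look for laddering.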

Structure (SMILES)	inhibition at 50 µM [1] [%]	inhibition at 50 µM [2] [%]	inhibition at 50 µM [3] [%]	inhibition at 50 µM [4] [%]	inhibition at 50 µM [5] [%]	inhibition at 1 µM [6] [%]	inhibition at 1 µM [7] [%]	inhibition at 1 µM [8] [%]	inhibition at 1 µM [9] [%]	inhibition at 1 µM [10] [%]	inhibition at 10 µM [11] [%]	inhibition at 10 µM [12] [%]	inhibition at 10 µM [13] [%]	inhibition at 10 µM [14] [%]	inhibition at 10 µM [15] [%]	Activity [16]
O=c1[nH]cc(F)c(=O)[nH]1 [FLUOROURACIL]	20	31	41	25	36	–	–	–	–	–	–	–	–	–	–	–
COc1cccc2c1C(=O)c1c(O)c3c(c(O)c1C2=O)C[C@@](O)(C(=O)CO)C[C@@H]3O[C@H]1C[C@H](N)[C@H](O)[C@H](C)O1 [DOXORUBICIN]	–	–	–	–	–	74	56	36	5	62	–	–	–	–	–	–
CC(=O)O[C@@H]1CC[C@]2(C)[C@H]3CC=C4[C@@H]5[C@@H](C)[C@H](C)CC[C@]5(C)CC[C@@]4(C)[C@]3(C)CC[C@H]2[C@@]1(C)N	–	–	–	–	–	0	0	18	6	34	10	92	80	96	44	Active
CC[C@@]1(O)C(=O)OCc2c1cc1n(c2=O)Cc2cc3ccccc3nc2-1	–	–	–	–	–	–	–	–	–	–	–	–	–	–	–	Active
CC(=O)N[C@]1(C)[C@@H]2CC[C@]3(C)[C@H](C(=O)C=C4[C@@H]5[C@@H](C)[C@H](C)CC[C@]5(C)CC[C@]43C)[C@@]2(C)CC[C@H]1OC(C)=O	–	–	–	–	–	–	–	–	–	–	62	9	0	20	0	–
C[C@H]1[C@H](C)CC[C@]2(C)CC[C@]3(C)C(=CC[C@@H]4[C@@]5(C)CC[C@@H](O)[C@](C)(C(=O)O)[C@@H]5CC[C@]43C)[C@H]12 [BOSWELLIC ACID]	–	–	–	–	–	–	–	–	–	–	18	0	2	24	15	–
CC(=O)O[C@@H]1CC[C@]2(C)[C@H]3C(=O)C=C4[C@@H]5[C@@H](C)[C@H](C)CC[C@]5(C)CC[C@@]4(C)[C@]3(C)CC[C@H]2[C@@]1(C)N	–	–	–	–	–	–	–	–	–	–	1	16	72	55	21	Active
C[C@H]1[C@H](C)CC[C@]2(C)CC[C@]3(C)C(=CC[C@@H]4[C@@]5(C)CC[C@@H](O)[C@](C)(N)[C@@H]5CC[C@]43C)[C@H]12	–	–	–	–	–	0	3	45	35	30	42	82	73	99	79	Active
C[C@H]1[C@H](C)CC[C@]2(C)CC[C@]3(C)C(=CC(=O)[C@@H]4[C@@]5(C)CC[C@@H](O)[C@](C)(N)[C@@H]5CC[C@]43C)[C@H]12	–	–	–	–	–	0	16	75	48	48	44	94	87	86	71	Active
C[C@H]1[C@H](C)CC[C@]2(C)CC[C@]3(C)C(=CC[C@@H]4[C@@]5(C)CC[C@H](O)[C@](C)(C(=O)O)[C@@H]5CC[C@]43C)[C@H]12	–	–	–	–	–	–	–	–	–	–	18	1	15	18	11	–
